Results taken from ChEMBL document CHEMBL4400513, “Aurone derivatives as promising antibacterial agents against resistant Gram-positive pathogens” (Eur J Med Chem, 2019).
In brackets after ≈: the same amount, converted by molar mass. Activity calls are given as the source filed them. No cut-off for these calls is given here.

Key:
Bacillus subtilis [1] = assay: Antimicrobial activity against Bacillus subtilis after 18 to 24 hrs in aerobic condition by two-fold serial dilutions method; type: functional
In short: (§1)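 Colonies grown overnight (~16 h) in Mueller-Hinton broth at 37 °C, 200 rpm, diluted 1/100 and grown to log phase (OD600 ~0.6), then diluted to ~10^5 bacteria/mL. Exposed to 0 to 500 µM in 1:2 series (0.2% DMSO final control), aerobic, 37 °C, 18–24 h. OD600 read; MIC = lowest concentration without visible growth; n = 3.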

Bacillus subtilis [2] = assay: Antimicrobial activity against Nisin-resistant Bacillus subtilis after 18 to 24 hrs in aerobic condition by two-fold serial dilutions method; type: functional
In short: (§2)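 Strains grown on LB at 37 °C aerobically, then in Mueller-Hinton broth overnight at 200 rpm and brought to log phase (OD600 ~0.6). About 10^5 bacteria/mL exposed to two-fold serial dilutions 0–500 µM, DMSO 0.2% final as control. Aerobic incubation at 37 °C for 18–24 h; OD600 read; MIC = lowest concentration inhibiting visible growth. n = 3.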

Clostridium perfringens [3] = assay: Antimicrobial activity against Clostridium perfringens after 24 to 72 hrs in anaerobic condition by two-fold serial dilutions method; type: functional
In short: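 C. perfringens grown in BHI at 37 °C anaerobically and brought to log phase (OD600 ~0.6). About 10^5 bacteria/mL with two-fold serial dilutions 0–500 µM, DMSO 0.2% final as control. Incubated 24 h at 37 °C in anaerobic cabinet; OD600 read; MIC = lowest concentration with no visible growth. Independent triplicate.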

Cutibacterium acnes = assay: Antimicrobial activity against Propionibacterium acnes after 18 to 24 hrs in aerobic condition by two-fold serial dilutions method; type: functional
[4] = test system: Streptococcus thermophilus; assay: Antimicrobial activity against Streptococcus thermophilus after 18 to 24 hrs in anaerobic condition by two-fold serial dilutions method; type: functional
In short: (§3)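 Precultures in BHI broth at 37 °C in an anaerobic cabinet, grown to log phase (OD600 ~0.6), then seeded at ~10^5 bacteria/mL. Two-fold dilutions from 0 to 500 µM, 0.2% DMSO final as control. Plates incubated anaerobically at 37 °C for 18–24 h, OD600 read; MIC = lowest concentration giving no visible growth; independent triplicate.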

[5] = test system: Bacteroides thetaiotaomicron; assay: Antimicrobial activity against Bacteroides thetaiotaomicron after 18 to 24 hrs in anaerobic condition by two-fold serial dilutions method; type: functional; in short: as §3
Citrobacter farmeri = assay: Antimicrobial activity against Citrobacter farmeri after 18 to 24 hrs in aerobic condition by two-fold serial dilutions method; type: functional; in short: as §1
Citrobacter rodentium = assay: Antimicrobial activity against Citrobacter rodentium after 18 to 24 hrs in aerobic condition by two-fold serial dilutions method; type: functional; in short: as §1
Escherichia coli [6] = assay: Antimicrobial activity against Escherichia coli after 18 to 24 hrs in aerobic condition by two-fold serial dilutions method; type: functional; in short: as §1
Escherichia coli [7] = assay: Antimicrobial activity against Escherichia coli MRS after 18 to 24 hrs in aerobic condition by two-fold serial dilutions method; type: functional; in short: as §1
Escherichia coli [8] = assay: Antimicrobial activity against Escherichia coli […] K88 after 18 to 24 hrs in aerobic condition by two-fold serial dilutions method; type: functional; in short: as §2
Klebsiella pneumoniae [9] = assay: Antimicrobial activity against Klebsiella pneumoniae after 18 to 24 hrs in aerobic condition by two-fold serial dilutions method; type: functional; in short: as §1
Salmonella enterica = assay: Antimicrobial activity against Salmonella enterica after 18 to 24 hrs in aerobic condition by two-fold serial dilutions method; type: functional; in short: as §1
Shigella flexneri = assay: Antimicrobial activity against Shigella flexneri after 18 to 24 hrs in aerobic condition by two-fold serial dilutions method; type: functional; in short: as §1
Vibrio diabolicus = assay: Antimicrobial activity against Vibrio diabolicus after 18 to 24 hrs in aerobic condition by two-fold serial dilutions method; type: functional; in short: as §1
Stachybotrys chartarum = assay: Antifungal activity against Stachybotrys chartarum after 2 to 5 days by two-fold serial dilutions method; type: functional
In short: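 Broth two-fold serial dilution MIC, 0 to 500 µM (1:2 steps), from 200 mM DMSO stocks; 0.2% DMSO final as vehicle control. Inoculum about 10^5 cells/mL. Strains maintained on potato dextrose agar and in RPMI medium. Plates held at room temperature for 2 to 5 days, OD600 read; MIC = lowest concentration preventing visible growth; independent triplicate.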

BEAS-2B = assay: Cytotoxicity against human BEAS2B cells assessed as reduction in cell viability after 48 hrs by Resazurin dye-based assay; conditions: for IC50: Homo sapiens, BEAS-2B; for Activity: human, beas-2b
In short: (§4)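 Normal human lung epithelial (BEAS-2B) and lung fibroblast (IMR-90) cells were grown in DMEM with 10% FCS. Cells were seeded at ~10^4/well, grown to confluence (48–72 h), then exposed to increasing concentrations for 48 h at 37 °C, 5% CO2, with 0.2% DMSO as control. Resazurin was added for 4 h and fluorescence read at 530/590 nm. Viability was normalized to DMSO wells and IC50 calculated.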

IMR-90 = assay: Cytotoxicity against human IMR90 cells assessed as reduction in cell viability after 48 hrs by Resazurin dye-based assay; conditions: for IC50: Homo sapiens, IMR-90, 48 h; for Activity: human, imr-90, 48 h; in short: as §4
Bacillus subtilis [10] = assay: Bactericidal activity against Nisin-resistant Bacillus subtilis in aerobic condition; type: functional, organism-based
Clostridioides difficile = assay: Bactericidal activity against Clostridium difficile in anaerobic condition; type: functional, organism-based
In short: (§5)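 From the MIC plates, 10 µL from each well without growth was streaked onto agar suited to the organism and incubated under that organism's growth conditions. Colonies were then counted; MBC = lowest concentration allowing ≤1 colony, i.e. killing 99.9% of bacteria.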

Clostridium perfringens [11] = assay: Bactericidal activity against Clostridium perfringens in anaerobic condition; type: functional, organism-based
Lactococcus lactis = assay: Bactericidal activity against Lactococcus lactis in aerobic condition; type: functional, organism-based; in short: as §5
Acinetobacter baumannii [12] = assay: Bactericidal activity against Acinetobacter baumannii in aerobic condition; type: functional, organism-based; in short: as §5
Acinetobacter baumannii [13] = assay: Bactericidal activity against Acinetobacter baumannii MRS in aerobic condition; type: functional, organism-based; in short: as §5
[14] = test system: Bacteroides thetaiotaomicron; assay: Bactericidal activity against Bacteroides thetaiotaomicron in anaerobic condition; type: functional, organism-based; in short: as §5
Escherichia coli [15] = assay: Bactericidal activity against Escherichia coli in aerobic condition; type: functional, organism-based; in short: as §5
Escherichia coli [16] = assay: Bactericidal activity against Escherichia coli MRS in aerobic condition; type: functional, organism-based; in short: as §5
Helicobacter pylori = assay: Bactericidal activity against Helicobacter pylori in anaerobic condition; type: functional, organism-based; in short: as §5
Klebsiella pneumoniae [17] = assay: Bactericidal activity against Klebsiella pneumoniae in aerobic condition; type: functional, organism-based; in short: as §5
Candida albicans = assay: Fungicidal activity against Candida albicans; type: functional, organism-based
In short: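 C. albicans in RPMI buffered with 0.165 M MOPS (pH 7.0). Two-fold serial dilutions from 0 to 500 µM, 0.2% DMSO final. Plates incubated at 35 °C for 24 h; OD600 read, MIC taken as the lowest concentration with no visible growth. Fungicidal concentration defined by ≤1 colony after streaking 10 µL of no-growth wells on agar. n = 3.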

Fusarium oxysporum = assay: Fungicidal activity against Fusarium oxysporum; type: functional, organism-based
In short: (§6)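 Filamentous fungi grown on potato dextrose agar and tested in RPMI medium with two-fold serial dilutions (0–500 µM, 0.2% DMSO final). Plates held at room temperature for 2 to 5 days, then OD600 read; MIC taken as the lowest concentration with no visible growth. The fungicidal endpoint is ≤1 colony after streaking 10 µL of no-growth wells on agar. n = 3.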

Penicillium verrucosum = assay: Fungicidal activity against Penicillium verrucosum; type: functional, organism-based; in short: as §6

| Compound | MIC (Bacillus subtilis [1]) [µM] | MIC (Bacillus subtilis [2]) [µM] | MIC (Clostridium perfringens [3]) [µM] | MIC (Cutibacterium acnes) [µM] | MIC [4] [µM] | MIC [5] [µM] | MIC (Citrobacter farmeri) [µM] | MIC (Citrobacter rodentium) [µM] | MIC (Escherichia coli [6]) [µM] | MIC (Escherichia coli [7]) [µM] | MIC (Escherichia coli [8]) [µM] | MIC (Klebsiella pneumoniae [9]) [µM] | MIC (Salmonella enterica) [µM] | MIC (Shigella flexneri) [µM] | MIC (Vibrio diabolicus) [µM] | MIC (Stachybotrys chartarum) [µM] | IC50 (BEAS-2B) [µM] | Activity (BEAS-2B) | IC50 (IMR-90) [µM] | Activity (IMR-90) | further results |
| --- | --- | --- | --- | --- | --- | --- | --- | --- | --- | --- | --- | --- | --- | --- | --- | --- | --- | --- | --- | --- | --- |
| O=C1/C(=C/c2ccc(F)cc2)Oc2cc(O)cc(O)c21 | 62.5 (≈ 17 µg/mL) | 31.2 (≈ 8.51 µg/mL) | 31.2 to 62.5 (≈ 8.51 to 17 µg/mL) | 31.2 (≈ 8.51 µg/mL) | 31.2 (≈ 8.51 µg/mL) | > 500 | > 500 | > 500 | > 500 | > 500 | > 500 | > 500 | > 500 | > 500 | > 500 | > 500 | 590 | Dose-dependent effect | 620 | Dose-dependent effect | Activity (Bacillus subtilis [10]): Active; Activity (Clostridioides difficile): Active; Activity (Clostridium perfringens [11]): Active; Activity (Lactococcus lactis): Active; Activity (Acinetobacter baumannii [12]): Active; Activity (Acinetobacter baumannii [13]): Active; Activity [14]: Active; Activity (Escherichia coli [15]): Active; Activity (Escherichia coli [16]): Active; Activity (Helicobacter pylori): Active; Activity (Klebsiella pneumoniae [17]): Active; Activity (Candida albicans): Active; Activity (Fusarium oxysporum): Active; Activity (Penicillium verrucosum): Active |
| COc1cc(/C=C2\Oc3cc(O)cc(O)c3C2=O)ccc1OCc1ccccc1 | 7.8 (≈ 3.05 µg/mL) | 3.9 (≈ 1.52 µg/mL) | 31.2 to 62.5 (≈ 12.2 to 24.4 µg/mL) | 31.2 (≈ 12.2 µg/mL) | 125 (≈ 48.8 µg/mL) | > 500 | > 500 | > 500 | > 500 | > 500 | > 500 | > 500 | > 500 | > 500 | > 500 | > 500 | 190 | Dose-dependent effect | 340 | Dose-dependent effect | Activity (Bacillus subtilis [10]): Active; Activity (Clostridioides difficile): Active; Activity (Clostridium perfringens [11]): Active; Activity (Lactococcus lactis): Active; Activity (Acinetobacter baumannii [12]): Active; Activity (Acinetobacter baumannii [13]): Active; Activity [14]: Active; Activity (Escherichia coli [15]): Active; Activity (Escherichia coli [16]): Active; Activity (Helicobacter pylori): Active; Activity (Klebsiella pneumoniae [17]): Active; Activity (Candida albicans): Active; Activity (Fusarium oxysporum): Active; Activity (Penicillium verrucosum): Active |
| O=C1/C(=C/c2ccccc2)Oc2cc(O)cc(O)c21 | 62.5 to 125 (≈ 15.9 to 31.8 µg/mL) | 31.2 (≈ 7.95 µg/mL) | 7.8 (≈ 1.98 µg/mL) | 31.2 (≈ 7.95 µg/mL) | 31.2 (≈ 7.95 µg/mL) | > 500 | > 500 | > 500 | > 500 | > 500 | > 500 | > 500 | > 500 | > 500 | > 500 | > 500 | 280 | Dose-dependent effect | 250 | Dose-dependent effect | Activity (Bacillus subtilis [10]): Active; Activity (Clostridioides difficile): Active; Activity (Clostridium perfringens [11]): Active; Activity (Lactococcus lactis): Active; Activity (Acinetobacter baumannii [12]): Active; Activity (Acinetobacter baumannii [13]): Active; Activity [14]: Active; Activity (Escherichia coli [15]): Active; Activity (Escherichia coli [16]): Active; Activity (Helicobacter pylori): Active; Activity (Klebsiella pneumoniae [17]): Active; Activity (Candida albicans): Active; Activity (Fusarium oxysporum): Active; Activity (Penicillium verrucosum): Active |
